Reference: PMC9050161 (RSC Advances, 2020)

How the values were obtained:
UGT1A1 = UGT1A1 (Homo sapiens, UniProt P22309); assay: Inhibition of UGT1A1; type: biochemical; details: PI-103 1, 10 and 100 μM
How it was run: (§1)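 Recombinant human UGTs screened with probe substrates: β-estradiol for UGT1A1, propofol for 1A9, and 4-methylumbelliferone for 1A3, 1A6, 1A7, 1A8, 1A10, 2B4, 2B7, 2B10, 2B15 and 2B17. Incubated at 37 °C without (control) or with test compound at 1, 10 or 100 μM. Glucuronide formation measured relative to control; triplicate.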

UGT1A10 = UGT1A10 (Homo sapiens, UniProt Q9HAW8); assay: Inhibition of UGT1A10; type: biochemical; details: PI-103 1, 10 and 100 μM
Sequence of UGT1A10 (Q9HAW8 26-530): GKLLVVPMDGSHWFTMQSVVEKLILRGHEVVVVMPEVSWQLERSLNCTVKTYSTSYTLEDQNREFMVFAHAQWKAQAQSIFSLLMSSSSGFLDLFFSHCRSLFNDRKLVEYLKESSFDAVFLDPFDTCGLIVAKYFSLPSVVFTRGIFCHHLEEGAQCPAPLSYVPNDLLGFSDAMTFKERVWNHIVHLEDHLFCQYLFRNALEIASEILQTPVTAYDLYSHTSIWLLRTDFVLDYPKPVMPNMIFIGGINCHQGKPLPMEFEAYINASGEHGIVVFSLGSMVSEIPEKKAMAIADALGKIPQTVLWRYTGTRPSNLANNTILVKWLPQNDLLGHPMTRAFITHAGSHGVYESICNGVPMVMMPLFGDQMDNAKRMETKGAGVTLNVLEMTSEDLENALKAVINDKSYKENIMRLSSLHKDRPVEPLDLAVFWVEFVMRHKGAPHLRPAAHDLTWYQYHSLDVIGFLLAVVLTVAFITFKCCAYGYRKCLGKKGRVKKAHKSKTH
How it was run: as §1

CYP2E1 = CYP2E1 (Homo sapiens, UniProt P05181); assay: Inhibition of CYP2E1; type: biochemical
Sequence of CYP2E1 (P05181 whole entry): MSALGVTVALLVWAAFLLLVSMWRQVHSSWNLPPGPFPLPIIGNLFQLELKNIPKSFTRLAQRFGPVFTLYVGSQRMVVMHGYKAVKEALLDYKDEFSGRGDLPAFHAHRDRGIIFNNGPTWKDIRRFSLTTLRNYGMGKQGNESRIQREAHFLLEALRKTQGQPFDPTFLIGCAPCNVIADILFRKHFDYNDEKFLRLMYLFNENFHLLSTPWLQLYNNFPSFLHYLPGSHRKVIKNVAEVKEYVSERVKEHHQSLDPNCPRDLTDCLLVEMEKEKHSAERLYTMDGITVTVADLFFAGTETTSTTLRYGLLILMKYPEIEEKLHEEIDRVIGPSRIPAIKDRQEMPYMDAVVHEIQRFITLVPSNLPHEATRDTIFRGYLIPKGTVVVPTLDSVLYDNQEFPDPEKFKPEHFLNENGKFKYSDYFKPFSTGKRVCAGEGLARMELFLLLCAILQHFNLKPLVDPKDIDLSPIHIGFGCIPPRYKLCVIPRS
How it was run: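 Recombinant human CYPs at 0.1 mg mL−1 protein, each with its probe substrate near Km: coumarin 100 μM (2A6), bupropion 100 μM (2B6), paclitaxel 60 μM (2C8), tolbutamide 200 μM (2C9), mephenytoin 100 μM (2C19), chlorzoxazone 200 μM (2E1). Incubated at 37 °C with or without test compound at 1, 10 or 100 μM. UHPLC-TQD-MS read-out; triplicate.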

MRP1 = MRP1 (Homo sapiens, UniProt P33527); assay: M2 excretion in HeLa1A9 cells after shRNA knock-down of MRP1; type: cell-based; details: MRP1 partially silenced
Sequence of MRP1 (P33527 whole entry): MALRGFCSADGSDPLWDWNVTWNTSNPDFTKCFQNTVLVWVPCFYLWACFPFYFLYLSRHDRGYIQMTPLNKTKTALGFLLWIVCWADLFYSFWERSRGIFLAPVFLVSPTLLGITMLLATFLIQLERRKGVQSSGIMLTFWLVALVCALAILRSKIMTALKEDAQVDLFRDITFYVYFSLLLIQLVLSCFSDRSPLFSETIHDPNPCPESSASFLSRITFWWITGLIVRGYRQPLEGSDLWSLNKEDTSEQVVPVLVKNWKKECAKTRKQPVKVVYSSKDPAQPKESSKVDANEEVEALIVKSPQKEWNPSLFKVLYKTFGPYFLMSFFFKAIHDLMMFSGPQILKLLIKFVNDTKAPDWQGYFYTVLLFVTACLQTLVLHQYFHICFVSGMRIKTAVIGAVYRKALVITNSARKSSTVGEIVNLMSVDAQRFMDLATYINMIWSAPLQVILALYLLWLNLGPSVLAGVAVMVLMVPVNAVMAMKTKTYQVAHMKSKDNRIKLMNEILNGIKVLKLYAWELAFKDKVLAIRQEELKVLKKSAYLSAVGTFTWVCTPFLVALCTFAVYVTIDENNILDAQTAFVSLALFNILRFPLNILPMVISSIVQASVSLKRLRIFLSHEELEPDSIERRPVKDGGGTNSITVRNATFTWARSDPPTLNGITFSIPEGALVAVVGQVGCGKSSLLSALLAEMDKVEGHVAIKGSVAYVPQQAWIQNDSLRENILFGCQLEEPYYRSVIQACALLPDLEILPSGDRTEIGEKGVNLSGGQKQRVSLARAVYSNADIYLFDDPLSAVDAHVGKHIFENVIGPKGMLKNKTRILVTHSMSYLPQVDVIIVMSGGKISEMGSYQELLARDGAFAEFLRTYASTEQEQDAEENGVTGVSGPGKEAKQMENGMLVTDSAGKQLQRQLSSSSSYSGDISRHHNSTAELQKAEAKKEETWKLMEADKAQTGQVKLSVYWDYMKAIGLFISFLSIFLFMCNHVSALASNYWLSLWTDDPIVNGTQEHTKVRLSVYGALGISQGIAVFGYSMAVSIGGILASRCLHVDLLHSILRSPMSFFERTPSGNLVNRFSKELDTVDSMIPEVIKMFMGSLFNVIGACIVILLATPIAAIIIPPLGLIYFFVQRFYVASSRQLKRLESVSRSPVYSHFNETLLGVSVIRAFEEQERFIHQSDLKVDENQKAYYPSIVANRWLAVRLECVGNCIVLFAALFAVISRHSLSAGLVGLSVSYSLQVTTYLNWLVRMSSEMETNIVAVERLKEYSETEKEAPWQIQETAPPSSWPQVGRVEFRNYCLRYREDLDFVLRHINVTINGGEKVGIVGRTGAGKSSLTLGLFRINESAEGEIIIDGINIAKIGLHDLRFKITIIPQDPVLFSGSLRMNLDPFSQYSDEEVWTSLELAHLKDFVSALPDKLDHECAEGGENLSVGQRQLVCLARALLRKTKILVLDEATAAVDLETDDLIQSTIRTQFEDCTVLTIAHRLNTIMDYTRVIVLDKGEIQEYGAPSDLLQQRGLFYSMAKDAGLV
How it was run: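 shRNA plasmid against BCRP, MRP1, MRP3 or MRP4 transfected into UGT1A9-expressing HeLa cells, then exposed to 5 μM test compound in HBSS. Medium sampled at 30–120 min with replacement; cells collected at 120 min. UHPLC gave extracellular and intracellular glucuronide, excretion rate, efflux clearance (excretion rate/intracellular concentration) and fraction metabolized (fmet), each compared with control. Triplicate.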

UGT1A8 = UGT1A8 (Homo sapiens, UniProt Q9HAW9); assay: Inhibition of UGT1A8; type: biochemical; details: PI-103 1, 10 and 100 μM
Sequence of UGT1A8 (Q9HAW9 26-530): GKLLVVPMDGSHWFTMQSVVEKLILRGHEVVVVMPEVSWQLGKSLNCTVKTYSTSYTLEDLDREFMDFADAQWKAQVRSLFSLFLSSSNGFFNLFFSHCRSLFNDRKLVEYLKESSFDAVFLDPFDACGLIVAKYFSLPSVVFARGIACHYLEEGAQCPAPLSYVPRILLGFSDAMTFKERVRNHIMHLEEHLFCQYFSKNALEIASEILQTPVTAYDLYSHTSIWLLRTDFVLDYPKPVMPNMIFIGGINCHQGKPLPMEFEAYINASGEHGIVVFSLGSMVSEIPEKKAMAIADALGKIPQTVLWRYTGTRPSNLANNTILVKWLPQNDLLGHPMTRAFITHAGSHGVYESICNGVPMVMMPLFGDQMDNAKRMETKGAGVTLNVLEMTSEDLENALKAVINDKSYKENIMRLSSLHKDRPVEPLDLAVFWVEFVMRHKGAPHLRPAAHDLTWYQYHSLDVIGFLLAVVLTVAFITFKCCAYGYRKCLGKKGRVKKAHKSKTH
How it was run: as §1

Sequence of UGT1A1 (P22309 26-533): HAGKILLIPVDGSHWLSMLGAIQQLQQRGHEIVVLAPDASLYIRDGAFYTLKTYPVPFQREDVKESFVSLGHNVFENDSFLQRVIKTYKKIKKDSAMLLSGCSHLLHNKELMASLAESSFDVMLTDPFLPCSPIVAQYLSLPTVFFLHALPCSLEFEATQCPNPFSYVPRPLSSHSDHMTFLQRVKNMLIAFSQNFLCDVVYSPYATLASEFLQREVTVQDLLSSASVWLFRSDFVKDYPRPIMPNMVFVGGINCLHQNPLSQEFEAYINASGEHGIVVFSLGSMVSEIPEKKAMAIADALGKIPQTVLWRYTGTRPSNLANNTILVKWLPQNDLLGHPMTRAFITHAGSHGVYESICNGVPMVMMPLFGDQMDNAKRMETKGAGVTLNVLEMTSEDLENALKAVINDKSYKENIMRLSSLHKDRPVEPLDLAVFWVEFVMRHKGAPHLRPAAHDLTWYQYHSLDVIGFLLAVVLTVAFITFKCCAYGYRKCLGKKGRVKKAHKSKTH

Oc1cccc(-c2nc(N3CCOCC3)c3oc4ncccc4c3n2)c1 [PI-103]
inhibitory effect (UGT1A1): negligible
inhibitory effect (UGT1A10): negligible
IC50 (CYP2E1): 330 ± 40 nM
Ki (CYP2E1): 250 ± 10 nM
residual activity (CYP2E1; CYP2E1, 100 μM PI-103): 13.69 % of the negative control
Type of inhibition (CYP2E1; CYP2E1, chlorzoxazone): Noncompetitive
reduction in fmet value (MRP1): 29.2%
inhibitory effect (UGT1A8): negligible
